TCS50 and CC50 data for 8 molecules are collected here from ChEMBL document CHEMBL1146230, “New analogues of the potent cytotoxic saponin OSW-1” (J Med Chem, 2007).

One series deals with K562. The experiment in a line: Cytotoxicity against K562 cells after 72 hrs. Format: functional, Homo sapiens. The method in brief: (§1)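 Cells grown in DMEM with 10% fetal calf serum, 4 mM glutamine, penicillin/streptomycin, 37 °C, 5% CO2. About 1.25×10^5 cells/mL seeded and stabilized 3 h. Compounds added in DMSO as serial (usually 6- and 4-fold) dilutions, top well usually 50 µM, DMSO final ≤0.6%. After 72 h, Calcein AM for 1 h, fluorescence read. Survival taken vs DMSO controls; TCS50 from dose-response curves; mean ± SD of three experiments.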

The next series concerns A549. The experiment in a line: Cytotoxicity against A549 cells after 72 hrs. It is filed as functional, Homo sapiens. Summed up:
as §1

Series [1] can be described thus: Cytotoxicity against mouse NIH 3T3 cells after 72 hrs. It is filed as cell-based, NIH3T3. The note with it: read-out: TCS50. Summed up: as §1
In a further series the test system is G-361. The series can be described thus: Cytotoxicity against human G361 cells after 72 hrs. Format: functional. Summed up: as §1
Another series concerns HeLa. The series can be described thus: Cytotoxicity against HeLa cells after 72 hrs. It is filed as functional, Homo sapiens. The method in brief: as §1
A short description of series [2]: Cytotoxicity against ARN8 cells after 72 hrs. Format: functional, Homo sapiens. Summed up:
as §1

For a further series, the system named is CCRF-CEM. The series can be described thus: Cytotoxicity against CEM cells after 72 hrs. It is filed as functional, Homo sapiens. The method in brief: as §1
The subject of another series is HOS. The series can be described thus: Cytotoxicity against HOS cells after 72 hrs. Format: functional, Homo sapiens. The method in brief: as §1
The subject of another series is MCF7. The series can be described thus: Cytotoxicity against MCF7 cells after 72 hrs. It is filed as functional, Homo sapiens. The method in brief:
as §1

The structures appear in SMILES notation.

On to `COc1ccc(C(=O)O[C@H]2[C@H](O[C@H]3C[C@H]4[C@@H]5CC=C6C[C@@H](O)CC[C@]6(C)[C@H]5CC[C@]4(C)[C@@]3(O)[C@H](C)C(=O)CCC(C)C)OC[C@@H](O)[C@@H]2O)cc1`, for which the TCS50 is recorded as 1800 nM with K562; 7200 nM in the series with A549; 3500 nM in the series on G-361; 2300 nM in the series on HeLa; 1500 nM in [2]; 1000 nM in the series with CCRF-CEM. In addition, the TCS50 in the series with HOS was found to be 7200 nM; in the series on MCF7, 3500 nM. Besides, the CC50 at 72 h in series [1] is > 50 µM.
Regarding `CCCC(=O)[C@@H](C)[C@@]1(O)[C@@H](O[C@@H]2OC[C@H](O)[C@@H](O[C@@H]3OC[C@@H](O)[C@H](O)[C@H]3OC(=O)c3ccc(OC)cc3)[C@@H]2OC(C)=O)C[C@H]2[C@@H]3CC=C4C[C@@H](O)CC[C@]4(C)[C@H]3CC[C@@]21C`, the TCS50 amounted to 1.4 nM in the series on K562; 0.9 nM in the series with A549; 3100 nM with G-361; 12 nM in the series with HeLa; 3 nM in series [2]; 0.5 nM in the series on CCRF-CEM. For the same molecule, the TCS50 in the series on HOS is 140 nM; in the series on MCF7, 90 nM. In addition, the CC50 at 72 h in [1] is > 50 µM.
As to `COc1ccc(C(=O)O[C@H]2[C@H](O[C@@H]3[C@@H](OC(C)=O)[C@H](O[C@H]4C[C@H]5[C@@H]6CC=C7C[C@@H](O)CC[C@]7(C)[C@H]6CC[C@]5(C)[C@@]4(O)[C@H](C)C(=O)CCC(C)C)OC[C@@H]3O)OC[C@@H](O)[C@@H]2O)cc1`, the TCS50 turned out to be 0.8 nM in the series on K562; 0.5 nM in the series with A549; 1000 nM in the series with G-361; 8 nM with HeLa; 4 nM in series [2]; 0.3 nM in the series on CCRF-CEM. Also, the TCS50 in the series on HOS was 40 nM; in the series with MCF7, 50 nM. In addition, in series [1], the CC50 at 72 h was > 50 µM.
As for `CC(=O)O[C@H]1[C@H](O[C@H]2C[C@H]3[C@@H]4CC=C5C[C@@H](O)CC[C@]5(C)[C@H]4CC[C@]3(C)[C@@]2(O)[C@H](C)C(=O)CCC(C)C)OC[C@H](O)[C@@H]1O`, the TCS50 in the series with K562 was found to be 430 nM; with A549 it was 4200 nM; in the series on G-361 it was 2200 nM; in the series with HeLa it was 570 nM; in [2] it was 1950 nM; in the series with CCRF-CEM, 200 nM. For the same molecule, the TCS50 was 4200 nM in the series on HOS and 1300 nM with MCF7. Also, in [1], the CC50 at 72 h was > 50 µM.
As for `CCCCCC(=O)[C@@H](C)[C@@]1(O)[C@@H](O[C@@H]2OC[C@H](O)[C@H](O[C@@H]3OC[C@@H](O)[C@H](O)[C@H]3OC(=O)c3ccc(OC)cc3)[C@H]2OC(C)=O)C[C@H]2[C@@H]3CC=C4C[C@@H](O)CC[C@]4(C)[C@H]3CC[C@@]21C`, the TCS50 was found to be 0.7 nM with K562; 0.5 nM in the series on A549; 1400 nM in the series with G-361; 8 nM in the series on HeLa; 0.6 nM in series [2]; 0.2 nM in the series with CCRF-CEM. Also, the TCS50 in the series with HOS is reported as 42 nM; in the series on MCF7, 40 nM. Also, in series [1], the CC50 at 72 h is > 50 µM.
With `CCCCCOC[C@@H](C)[C@@]1(O)[C@@H](O[C@@H]2OC[C@H](O)[C@H](O[C@@H]3OC[C@@H](O)[C@H](O)[C@H]3OC(=O)c3ccc(OC)cc3)[C@H]2OC(C)=O)C[C@H]2[C@@H]3CC=C4C[C@@H](O)CC[C@]4(C)[C@H]3CC[C@@]21C`, the TCS50 in the series on K562 is on record as <400 nM; with A549, <200 nM; in the series on G-361 it was 1900 nM; with HeLa it was 350 nM; in [2], <400 nM; with CCRF-CEM, <200 nM. The TCS50 is reported as 1800 nM with HOS and 860 nM in the series with MCF7. Also, the CC50 at 72 h in [1] was > 50 µM.
On to `COc1ccc(C(=O)O[C@H]2[C@H](O[C@@H]3[C@@H](OC(C)=O)[C@H](O[C@@H](CCC(C)C)[C@@H](C)[C@@]4(O)C(=O)C[C@H]5[C@@H]6CC=C7C[C@@H](O)CC[C@]7(C)[C@H]6CC[C@@]54C)OC[C@@H]3O)OC[C@@H](O)[C@@H]2O)cc1`, for which the TCS50 in the series with K562 is recorded as 430 nM; in the series on A549, 480 nM; with G-361, 14400 nM; in the series on HeLa, 1000 nM; in [2], 500 nM; in the series on CCRF-CEM, 280 nM. Besides, the TCS50 with HOS turned out to be 11700 nM; in the series on MCF7, 3400 nM. The CC50 at 72 h in [1] was > 50 µM.
Take `COc1cccc2c1C(=O)c1c(O)c3c(c(O)c1C2=O)C[C@@](O)(C(C)=O)C[C@@H]3O[C@H]1C[C@H](N)[C@H](O)[C@H](C)O1` [DAUNORUBICIN]: the TCS50 in the series on K562 is given as 230 nM; with G-361 it was 670 nM; in the series on HeLa, 670 nM; in the series on CCRF-CEM, 62 nM; in the series with HOS, 330 nM; in the series with MCF7, 140 nM.
